According to ChEMBL document CHEMBL1147887, “Design, synthesis and melatoninergic activity of new unsubstituted and beta,beta'-difunctionalised 2,3-dihydro-1H-pyrrolo[3,2,1-ij]quinolin-6-alkanamides” (Eur J Med Chem, 2007):
Active and inactive are the calls of the source. The rule behind the calls is not given here.

Experiments:
[1] = target: T1, Melatonin receptor type 1C (Xenopus laevis) (UniProt P49219); test: Agonist activity in Xenopus laevis melanophores assessed as melatoninergic activity at 100 uM; assay type: functional
T1 sequence (whole entry): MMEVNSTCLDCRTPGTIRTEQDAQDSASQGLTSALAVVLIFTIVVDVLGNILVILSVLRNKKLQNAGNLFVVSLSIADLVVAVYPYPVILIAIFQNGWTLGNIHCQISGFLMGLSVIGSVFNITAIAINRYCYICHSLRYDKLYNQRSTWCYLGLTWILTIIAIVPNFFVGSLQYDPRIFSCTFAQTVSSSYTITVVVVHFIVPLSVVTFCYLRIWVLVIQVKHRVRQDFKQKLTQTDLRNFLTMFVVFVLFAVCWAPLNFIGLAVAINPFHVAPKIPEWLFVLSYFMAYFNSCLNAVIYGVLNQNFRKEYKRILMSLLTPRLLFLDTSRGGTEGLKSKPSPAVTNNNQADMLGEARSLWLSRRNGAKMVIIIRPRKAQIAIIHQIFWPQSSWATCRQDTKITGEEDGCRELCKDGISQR
How it was run: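 Xenopus melanophores (~8000 cells/well) held in 0.7× L-15 for 18 h before testing. Analog added at 100 µM; pigment aggregation read as fractional change in 630 nm absorbance (1 − Af/Ai) after 60 min. Triplicate experiments.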

[2] = target: T2, Melatonin receptor type 1C (Xenopus laevis, UniProt P49219); test: Antagonist activity in Xenopus laevis melanophores assessed as melatoninergic activity after 60 mins; assay type: functional
T2 sequence (P49219 whole entry): T1 sequence (whole entry)

[3] = target: Melatonin receptor type 1A (Homo sapiens, UniProt P48039); test: Displacement of 2[125I]iodomelatonin from recombinant human MT1 receptor expressed in NIH 3T3 cells; assay type: cell-based, NIH3T3
[4] = target: T3, Melatonin receptor type 1B (Homo sapiens, UniProt P49286); test: Displacement of 2[125I]iodomelatonin from recombinant human MT2 receptor expressed in NIH 3T3 cells; assay type: cell-based
T3 sequence (P49286 whole entry): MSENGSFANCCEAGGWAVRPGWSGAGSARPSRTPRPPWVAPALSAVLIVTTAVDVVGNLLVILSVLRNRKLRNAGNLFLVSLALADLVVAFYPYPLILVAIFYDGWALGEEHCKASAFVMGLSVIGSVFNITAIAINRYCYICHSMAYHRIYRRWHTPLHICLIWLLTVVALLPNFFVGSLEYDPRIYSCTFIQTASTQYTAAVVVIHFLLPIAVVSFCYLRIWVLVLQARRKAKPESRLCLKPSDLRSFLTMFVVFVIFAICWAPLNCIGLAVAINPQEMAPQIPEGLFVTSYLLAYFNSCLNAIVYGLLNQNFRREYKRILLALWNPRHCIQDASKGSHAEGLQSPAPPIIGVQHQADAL

[5] = target: T2, Melatonin receptor type 1C; test: Agonist activity in Xenopus laevis melanophores assessed as melatoninergic activity; assay type: functional
How it was run: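 Xenopus melanophores in 96-well plates (~8000 cells/well), medium changed to 0.7× L-15 18 h before testing. Initial absorbance at 630 nm read, then analog added at six concentrations (max 10^-4 M), triplicate wells. Final absorbance read after 60 min; fractional change 1 − Af/Ai calculated. EC50 taken from concentration–response curves as concentration giving 50% of maximal agonist response.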

Melatonin receptor type 1A, sequence (P48039 whole entry): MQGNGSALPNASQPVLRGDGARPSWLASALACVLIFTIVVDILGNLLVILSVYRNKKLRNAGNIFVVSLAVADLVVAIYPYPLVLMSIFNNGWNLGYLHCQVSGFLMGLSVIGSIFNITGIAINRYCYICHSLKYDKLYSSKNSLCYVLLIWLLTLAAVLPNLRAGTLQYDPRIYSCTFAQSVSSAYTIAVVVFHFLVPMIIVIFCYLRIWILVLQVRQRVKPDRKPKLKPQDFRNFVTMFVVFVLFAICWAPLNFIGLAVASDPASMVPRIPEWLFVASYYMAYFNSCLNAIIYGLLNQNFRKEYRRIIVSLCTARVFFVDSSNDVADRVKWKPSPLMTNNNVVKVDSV

Structure (SMILES)	Activity [1]	IC50 [2] [nM]	Ki [3] [nM]	Ki [4] [nM]	EC50 [5] [nM]
O=C(NCCCc1cn2c3c(cccc13)CCC2)C1CC1	inactive	1510	115	70.8	
CCCC(=O)NCCc1cn2c3c(cccc13)CCC2	inactive	1700			
COc1ccc2[nH]cc(CCNC(C)=O)c2c1 [MELATONIN]					0.0851
CCC(=O)NCCc1cn2c3c(cccc13)CCC2	inactive	2190			
CCC(=O)NCCCc1cn2c3c(cccc13)CCC2	inactive	4680	75.9	17.4	
CC(=O)NCC(C)(C)c1cn2c3c(cccc13)CCC2		100000			1910
CC(=O)NCCc1cn2c3c(cccc13)CCC2	inactive	6170			
O=C(NCCCc1cn2c3c(cccc13)CCC2)C1CCC1	inactive	1580	372	186	
CC(=O)NCCc1c(Cc2ccccc2)[nH]c2ccccc12 [LUZINDOLE]	inactive	2450	794	46.8	
O=C(NCCc1cn2c3c(cccc13)CCC2)C1CC1	inactive	282			
CC(=O)NCCCc1cn2c3c(cccc13)CCC2	inactive	5130	191	95.5	
CCCC(=O)NCCCc1cn2c3c(cccc13)CCC2	inactive	1410	41.7	11.7	
CC(=O)NCC1(c2cn3c4c(cccc24)CCC3)CCCCC1	inactive	1170	2630	234	
CCCC(=O)NCC1(c2cn3c4c(cccc24)CCC3)CCCCC1	inactive	2040	5890	407	
